Reference: ChEMBL document CHEMBL3352181, “Novel phenyl and pyridyl substituted derivatives of isoindolines: Synthesis, antitumor activity and DNA binding features” (Eur J Med Chem, 2014)
The source made the active and inactive calls. The rule behind the calls is not given here.

How the values were obtained:
Calf thymus DNA [1] = assay: Binding affinity to calf thymus DNA assessed as change in melting temperature at drug/ base pair ratio of 0.5 by spectrophotometry; assay type: nucleic-acid assay; details: Bos taurus
In short: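 CT-DNA absorbance followed at 260 nm from 20 to 100 °C, rising 1 °C per min, in BPE buffer, with or without compound at drug/base-pair ratio 0.25 or 0.5. Tm taken as midpoint of the hyperchromic transition from first-derivative plots. ΔTm is Tm with compound minus Tm of DNA alone.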

Calf thymus DNA [2] = assay: Binding affinity to calf thymus DNA at 50 uM circular dichroism spectroscopy; assay type: nucleic-acid assay; details: Bos taurus
In short: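 CD spectra recorded from 480 to 230 nm, 10 mm path, 20 °C, in BPE buffer. CT-DNA (50 µM) incubated with compound rising from 1 to 60 µM or to 80 µM. Compound without DNA served as the control for intrinsic CD.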

[3] = target: T1, DNA topoisomerase 1 (Homo sapiens) (UniProt P11387); assay: Inhibition of human topoisomerase 1 assessed as topoisomerase poison activity by measuring generation of open circular DNA using supercoiled pUC19 DNA at 5 to 50 uM by agarose gel electrophoresis
T1 sequence (whole entry): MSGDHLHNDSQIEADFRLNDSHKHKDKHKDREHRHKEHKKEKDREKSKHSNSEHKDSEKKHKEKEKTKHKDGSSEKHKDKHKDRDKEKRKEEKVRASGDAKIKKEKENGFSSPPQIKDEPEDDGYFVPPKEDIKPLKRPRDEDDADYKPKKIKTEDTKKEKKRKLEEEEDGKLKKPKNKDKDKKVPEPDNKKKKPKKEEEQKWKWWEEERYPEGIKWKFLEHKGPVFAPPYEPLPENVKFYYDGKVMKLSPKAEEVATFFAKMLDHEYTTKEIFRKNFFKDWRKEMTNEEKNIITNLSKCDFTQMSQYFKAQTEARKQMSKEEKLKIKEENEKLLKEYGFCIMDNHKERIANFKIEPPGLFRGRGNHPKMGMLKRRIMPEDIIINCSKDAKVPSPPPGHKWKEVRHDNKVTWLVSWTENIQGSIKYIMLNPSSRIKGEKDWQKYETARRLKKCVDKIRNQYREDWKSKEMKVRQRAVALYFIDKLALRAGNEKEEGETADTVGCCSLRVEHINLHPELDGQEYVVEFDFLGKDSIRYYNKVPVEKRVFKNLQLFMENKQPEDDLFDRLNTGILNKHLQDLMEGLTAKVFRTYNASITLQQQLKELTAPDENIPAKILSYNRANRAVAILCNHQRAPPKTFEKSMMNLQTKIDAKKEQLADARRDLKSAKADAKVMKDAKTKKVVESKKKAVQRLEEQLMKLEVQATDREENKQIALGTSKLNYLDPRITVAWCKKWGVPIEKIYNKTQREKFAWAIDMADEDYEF
In short: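 Supercoiled pUC19 plasmid was incubated with human topoisomerase I and graded compound concentrations. Reactions were stopped with SDS and proteinase K. DNA forms were resolved on 1% agarose in TBE (2 h, 120 V), post-stained with ethidium bromide and photographed under UV. Poisoning was read as appearance of nicked DNA, with camptothecin as the positive control.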

MCF7 = assay: Antiproliferative activity against human MCF7 cells assessed as inhibition of cell proliferation after 72 hrs by MTT assay; assay type: functional, cell-based
In short: (§1)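 Cells grown as monolayers in DMEM with 10% FBS, 2 mM L-glutamine, penicillin/streptomycin, 37 °C, 5% CO2. Seeded at 5000/well on day 0. Compounds added after 24 h as five serial dilutions (0,01 to 100 µM), DMSO ≤0.1%, then 72 h. MTT read-out converted to percentage growth. IC50 by linear regression; quadruplicates in three experiments.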

[4] = (§2) Antiproliferative activity against human SW620 cells assessed as inhibition of cell proliferation after 72 hrs by MTT assay; assay type: functional, cell-based, SW-620; in short: as §1
SW-620 = assay: as §2; assay type: functional, cell-based; in short: as §1
HepG2 = assay: Antiproliferative activity against human HepG2 cells assessed as inhibition of cell proliferation after 72 hrs by MTT assay; assay type: functional, cell-based; details: for IC50: HepG2, 72 h; in short: as §1
BJ = assay: Antiproliferative activity against human BJ cells assessed as inhibition of cell proliferation after 72 hrs by MTT assay; assay type: cell-based; details: for inhibition (INH): human; in short: as §1
HeLa = assay: Antiproliferative activity against human HeLa cells assessed as inhibition of cell proliferation after 72 hrs by MTT assay; assay type: functional, cell-based; in short: as §1
Nucleic Acid [5] = assay: Induction of DNA intercalation in supercoiled pUC19 DNA in presence of human topoisomerase 1 assessed as effect on topoisomerase 1-mediated DNA relaxation at 50 uM by agarose gel electrophoresis; assay type: nucleic-acid assay; details: Escherichia coli
In short: (§3)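 Supercoiled pUC19 incubated with human topoisomerase I and graded compound concentrations. Stopped with SDS/proteinase K. DNA forms resolved on 1% agarose in TBE, 2 h at 120 V, stained post-run with ethidium bromide and viewed under UV. Camptothecin was the topo I poison control.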

Nucleic Acid [6] = assay: Induction of DNA intercalation in supercoiled pUC19 DNA in presence of human topoisomerase 1 assessed as effect on topoisomerase 1-mediated DNA relaxation at 5 to 50 uM by agarose gel electrophoresis; assay type: nucleic-acid assay; details: Escherichia coli; in short: as §3

Compound	ΔTm (Calf thymus DNA [1]) [°C]	Activity (Calf thymus DNA [2])	inhibition [3]	inhibition (MCF7)	IC50 (MCF7; Homo sapiens, MCF7, 72 h) [µM]	IC50 ([4]; Homo sapiens, SW-620, 72 h) [µM]	inhibition (SW-620)	inhibition (HepG2)	IC50 (HepG2) [µM]	IC50 (BJ; Homo sapiens, BJ, 72 h) [µM]	inhibition (INH) (BJ; bj, 72 h)	inhibition (HeLa)	IC50 (HeLa; Homo sapiens, HeLa, 72 h) [µM]	Activity (Nucleic Acid [5])	IC50 (MCF7; mcf7) [µM]	IC50 ([4]; sw-620) [µM]	IC50 (BJ; bj) [µM]	IC50 (HeLa; hela) [µM]	Activity (Nucleic Acid [6])
CC(C)NC(=N)c1ccc(/N=C2\c3ccccc3CN2c2ccc(C(=N)NC(C)C)cn2)nc1.Cl	4.4	inactive	inactive	Dose-dependent effect	> 100	> 100	Dose-dependent effect	Dose-dependent effect	> 100	> 100	Dose-dependent effect	Dose-dependent effect	> 100	–	–	–	–	–	–
Cc1ccnc(/N=C2\c3ccccc3CN2c2cc(C)ccn2)c1	0	–	inactive	Dose-dependent effect	0.7	> 100	Dose-dependent effect	Dose-dependent effect	43.2	80.1	Dose-dependent effect	Dose-dependent effect	97.1	Active	–	–	–	–	–
Cl.Nc1ccc(/N=C2\c3ccccc3CN2c2ccc(N)cc2)cc1	–	–	–	–	–	–	–	–	–	–	Dose-dependent effect	–	–	–	0.73	51.1	80.5	62.4	–
N#Cc1ccc(/N=C2\c3ccccc3CN2c2ccc(C#N)nc2)cn1	–	–	–	Dose-dependent effect	40.5	83.8	Dose-dependent effect	Dose-dependent effect	5.51	9	Dose-dependent effect	Dose-dependent effect	4.46	–	–	–	–	–	–
Cl.N=C(N)c1ccc(N2Cc3ccccc3C2=O)nc1	–	–	–	Dose-dependent effect	35.6	44.8	Dose-dependent effect	Dose-dependent effect	40.6	15.8	Dose-dependent effect	Dose-dependent effect	60	–	–	–	–	–	–
CC(=O)Nc1ccc(/N=C2\c3ccccc3CN2c2ccc(NC(C)=O)nc2)cn1	0	–	inactive	Dose-dependent effect	16	> 100	Dose-dependent effect	Dose-dependent effect	30.4	> 100	Dose-dependent effect	Dose-dependent effect	> 100	–	–	–	–	–	inactive
CC(=O)Nc1ccc(/N=C2\c3ccccc3CN2c2ccc(NC(C)=O)cc2)cc1	–	–	–	Dose-dependent effect	38.2	> 100	Dose-dependent effect	Dose-dependent effect	71	92.4	Dose-dependent effect	Dose-dependent effect	> 100	–	–	–	–	–	–
